Activity, logP and IC50 data for 13 molecules are collected here from ChEMBL document CHEMBL3091393, “Antioxidant activities of 5-hydroxyoxindole and its 3-hydroxy-3-phenacyl derivatives: the suppression of lipid peroxidation and intracellular oxidative stress” (Bioorg Med Chem, 2013).

Series [1] relates to Radical scavenging activity. As to the kind of experiment: Antioxidant activity assessed as DPPH free radical scavenging activity by spectroscopic analysis. The format is functional.
Series [2] in a line: Octanol-water partition coefficient, logKOW of the compound. The format is physicochemical. As to conditions: read-out: log KOW.
For series [3], the system named is HL-60. In words: Cytotoxicity against human HL60 cells assessed as reduction of cell viability at 100 uM after 24 hrs by trypan blue dye exclusion test. In kind it is cell-based. As to conditions: hl-60, 24 h. The procedure, abridged:
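HL60 cells at 1.0 × 10⁶/well exposed to compound (100 μM, 1% DMSO final) for 24 h at 37 °C, 5% CO2. Cells pelleted and resuspended in PBS(−). Viable cells counted by trypan blue exclusion on an automated counter.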

In series [4] the test system is HL-60. As to the kind of experiment: Antioxidant activity in human HL60 cells assessed as reduction of H2O2-induced intracellular oxidative stress at 10 uM after 1 hr using DCFH-DA by FACS analysis. In kind it is functional, cell-based. The procedure, abridged: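 HL60 cells (RPMI-1640, 5% heat-inactivated FBS, 37 °C, 5% CO2) at 1.0 × 10⁶/well loaded with DCFH-DA (10 μM, 15 min), washed, then pretreated 1 h with compound (10 μM, 1% DMSO final). H2O2 (200 μM) added for 1 h; water for controls. Fluorescence (ex 488/em 530 nm) measured by flow cytometry on about 10,000 cells per sample.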
For orientation: In flow cytometry, cells or beads pass a laser one at a time.

Series [5] deals with Liver microsome. In words: Antioxidant activity against tert-butylhydroperoxide-induced lipid peroxidation in rat liver microsomes after 20 mins by TBARS method. In kind it is functional. The procedure, abridged:
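Kept on ice, then peroxidation started with tert-butylhydroperoxide (1 mM) and run 37 °C, 20 min. Stopped with BHT, then TCA/TBA at 85 °C for 20 min. TBARS read as A535−A600. IC50 is the mean of 3 independent trials.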
Background: Microsomes from liver hold many membrane-bound enzymes, among them those of drug oxidation.

Structures are written as SMILES. Activity calls are given as the source filed them. The rule behind the calls is not given here.

What is called IC50 is the concentration that gives 50% inhibition. A lower IC50 goes with higher potency. Turning to `Cc1ccc(C(=O)CC2(O)C(=O)Nc3ccc(O)cc32)cc1` (stereo not given), the Activity is 1.8 ×10³ /M/s in series [1] and “Non-toxic” in series [3]. The logP in series [2] worked out at 2.2. Further, the outcome in series [4] was Active. The molecule further returned an IC50 in series [5] of 160 µM.

As for `O=C(CC1(O)C(=O)Nc2ccc(O)cc21)c1ccc(I)cc1` (stereo not given), the Activity in series [1] turned out to be 2.2 ×10³ /M/s. Further, the logP in series [2] stood at 2.81. Further, in series [4], the result was Active. The half-inhibitory concentration (IC50) in series [5] came to 55 µM.

`O=C(CC1(O)C(=O)Nc2ccc(O)cc21)c1ccc([N+](=O)[O-])cc1` (stereo not given): the Activity in series [1] was determined as 2.5 ×10³ /M/s. The logP in series [2] amounted to 1.85. For the same molecule, the outcome in series [4] was Active. In series [5], this molecule had an IC50 of 40 µM.

`O=C(CC1(O)C(=O)Nc2ccc(O)cc21)c1ccc(Cl)cc1` (stereo not given): the results for the Activity in series [1] and in series [3] were 2.4 ×10³ /M/s and “Toxic”, respectively. In addition, the logP in series [2] stood at 2.45. Besides, the outcome in series [4] was Active. Also, in series [5], 120 µM corresponded to half-maximal inhibition (IC50).

With `O=C(CC1(O)C(=O)Nc2ccc(O)cc21)c1ccc(C(F)(F)F)cc1` (stereo not given), the Activity in series [1] was found to be 1.6 ×10³ /M/s. Besides, the logP in series [2] came out at 2.89. For the same molecule, the result in series [4] was Active. For the same molecule, the half-maximal inhibitory concentration (IC50) in series [5] was 80 µM.

Take `COc1ccc(C(=O)CC2(O)C(=O)Nc3ccc(O)cc32)cc1` (stereo not given): the Activity is 1.5 ×10³ /M/s in series [1] and “Non-toxic” in series [3]. Moreover, the logP in series [2] was 1.74. The outcome in series [4] was Active. In series [5], this molecule had an IC50 of 225 µM.

As for `O=C(CC1(O)C(=O)Nc2ccc(O)cc21)c1ccc(Br)cc1` (stereo not given), the Activity in series [1] is 1.2 ×10³ /M/s; in series [3], “Toxic”. Also, the logP in series [2] was found to be 2.55. Also, in series [4], the result was Active. The same molecule came in with an IC50 in series [5] of 75 µM.

In the case of `O=C(CC1(O)C(=O)Nc2ccc(O)cc21)c1ccccc1` (stereo not given), the Activity is 1.9 ×10³ /M/s in series [1] and “Non-toxic” in series [3]. Further, in series [2], the logP turned out to be 1.07. Further, in series [4], the result was Active. This molecule returned an IC50 in series [5] of 240 µM.

Turning to `N#Cc1ccc(C(=O)CC2(O)C(=O)Nc3ccc(O)cc32)cc1` (stereo not given), the values for the Activity in series [1] and in series [3] were 1.7 ×10³ /M/s and “Toxic”, respectively. In addition, in series [2], the logP was 1.91. Also, in series [4], the outcome was Active. In series [5], inhibition was half-maximal at 150 µM (IC50).

For the molecule `O=C(CC1(O)C(=O)Nc2ccc(O)cc21)c1ccc(F)cc1` (stereo not given), the Activity in series [1] is 1.5 ×10³ /M/s; in series [3], “Toxic”. For the same molecule, the logP in series [2] is 1.93. Also, in series [4], the result was Active. In series [5], this molecule showed a half-maximal inhibitory concentration (IC50) of 95 µM.

For `CC(=O)CC1(O)C(=O)Nc2ccc(O)cc21` (stereo not given), the Activity in series [1] was 0.74 ×10³ /M/s; in series [3], “Non-toxic”. In addition, the logP in series [2] worked out at 0.44. Moreover, the outcome in series [4] was inactive. Moreover, in series [5], the concentration for half-maximal inhibition (IC50) was greater than 300 µM.

`Oc1nc(O)c2nc(O)[nH]c2n1` [URIC ACID]: in series [1], the Activity came out at 0.63 ×10³ /M/s. Moreover, the result in series [4] was inactive. Besides, the half-maximal inhibitory concentration (IC50) in series [5] was greater than 300 µM.

Turning to `O=C1Cc2cc(O)ccc2N1`, the results for the Activity in series [1] and in series [3] were 9.2 ×10³ /M/s and “Non-toxic”, respectively. Besides, in series [2], the logP stood at 0.7. Further, the result in series [4] was Active. In series [5], this molecule registered a half-maximal inhibitory concentration (IC50) of 300 µM.
